pEC50: −log10 of the molar value. Where two headings read alike, the source gives them in different places.
Key:
[1] = tested on: panel of approximately sixty human tumor cell lines; assay: NCI one-dose primary anticancer assay; type: cell-based; settings: for activity at 10 µM: Homo sapiens, 60 cell, 48 h; for anticancer activity in words / number of cell lines against which the compound was effective: 1 dose 10 μM
Method in brief: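 NCI DTP single-dose screen on approximately sixty human tumor cell lines from nine cancer types. Test compound added at 10⁻⁵ M and cultures incubated 48 h. End point by sulforhodamine B protein staining, read spectrophotometrically. Result expressed as percent growth of treated cells relative to untreated control cells.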

Colon cancer cell lines = assay: NCI five-dose anticancer assay; type: cell-based, human; settings: 48 h; for TGI: Colon cancer subpanel average, five concentrations; for GI50: Homo sapiens
Method in brief: (§1)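 Approximately sixty human tumor cell lines from nine cancer types, tested by the NCI DTP protocol. Test compound given at five 10-fold dilutions (100, 10, 1, 0.1, 0.01 μM) with 48 h continuous exposure. SRB protein staining read spectrophotometrically at time zero, in untreated control and in treated wells. […] MG_MID averages each parameter over all cell lines.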

[2] = tested on: panel of approximately sixty tumor cell lines; assay: NCI five-dose anticancer assay; type: cell-based; settings: Homo sapiens, read-out: GI50 MG_MID
Method in brief: as §1

Renal cancer cell lines = assay: NCI five-dose anticancer assay; type: cell-based, human; settings: 48 h; for GI50: Homo sapiens; for TGI: Renal cancer subpanel average, five concentrations
Method in brief: as §1

[3] = tested on: NSC lung cancer cell lines; assay: NCI five-dose anticancer assay; type: cell-based, human; settings: 48 h; for GI50: Homo sapiens; for TGI: NSC lung cancer subpanel average, five concentrations
Method in brief: as §1

[4] = tested on: Ovarian cancer cell lines; assay: NCI five-dose anticancer assay; type: cell-based, human; settings: 48 h; for GI50: Homo sapiens; for TGI: Ovarian cancer subpanel average, five concentrations
Method in brief: as §1

CNS cancer cell lines = assay: NCI five-dose anticancer assay; type: cell-based, human; settings: 48 h; for TGI: CNS cancer subpanel average, five concentrations; for GI50: Homo sapiens
Method in brief: as §1

Breast cancer cell lines = assay: NCI five-dose anticancer assay; type: cell-based, human; settings: 48 h; for TGI: Breast cancer subpanel average, five concentrations
Method in brief: as §1

Melanoma cell lines = assay: NCI five-dose anticancer assay; type: cell-based, human; settings: 48 h; for GI50: Homo sapiens; for TGI: Melanoma subpanel average, five concentrations
Method in brief: as §1

[5] = tested on: Leukemia subpanel tumor cell lines; assay: NCI five-dose anticancer assay; type: cell-based, human; settings: for GI50: Homo sapiens; for TGI: Leukemia subpanel average, five concentrations
Method in brief: as §1

SARS CoV Urbani = assay: microbe, parasite or virus in culture; type: cell-based, SARS coronavirus; settings: for pEC50: Severe acute respiratory syndrome coronavirus
[6] = tested on: respiratory viruses panel (Flu A (H1N1), Flu A (H3N2), Flu A (H5N1), Flu B, SARS CoV); type: cell-based
[7] = tested on: Flu A (H3N2) Perth/16/2009; assay: Primary antiviral assay; type: cell-based
Flu B Florida/4/2006 = assay: Primary antiviral assay; type: cell-based
[8] = tested on: Flu A (H1N1) California/07/2009; assay: Primary antiviral assay; type: cell-based
[9] = tested on: Flu A (H5N1) Duck/MN/1525/81; type: cell-based
MOLT-4 = assay: NCI five-dose anticancer assay; type: cell-based, human; settings: MOLT-4, Leukemia; 48 h
Method in brief: as §1

[10] = tested on: Prostate cancer cell lines; assay: NCI five-dose anticancer assay; type: cell-based; settings: Homo sapiens, 48 h
Method in brief: as §1

HS 578T = assay: NCI five-dose anticancer assay; type: cell-based, human; settings: Breast cancer, 48 h
Method in brief: as §1

[11] = tested on: four strains of influenza virus; assay: Primary antiviral assay, influenza strains taken together; type: cell-based
[12] = 50% effective (virus-inhibitory) concentration

Molecule: COc1ccc(C2CC(c3ccc4ccccc4c3)=NN2C2SC(=O)N(CN3CCN(C(C)=O)CC3)C2=O)cc1 (centres unmarked) [3c, 3-(4-Acetylpiperazin-1-ylmethyl)-5-[5-(4-methoxyphenyl)-3-naphthalen-2-yl-4,5-dihydro-pyrazol-1-yl]-thiazolidine-2,4-dione]
- activity at 10 µM ([1]; read-out: Mean growth %): 101%
- activity at 10 µM ([1]; read-out: Range of growth %): 82.2 to 126%

Molecule: COc1ccc(C2CC(c3ccc4ccccc4c3)=NN2C(=O)/C=C2\SC(=O)NC2=O)cc1 (centres unmarked) [4e, 5-{2-[5-(4-Methoxyphenyl)-3-naphthalen-2-yl-4,5-dihydropyrazol-1-yl]-2-oxoethylidene}-thiazolidine-2,4-dione]
- anticancer activity in words [1]: did not show any activity
- activity at 10 µM ([1]; read-out: Mean growth %): 99.7%
- activity at 10 µM ([1]; read-out: Range of growth %): 78.7 to 132%

Molecule: CC(=O)N1CCN(CN2C(=O)SC(N3N=C(c4ccc5ccccc5c4)CC3c3ccc(Cl)cc3)C2=O)CC1 (centres unmarked) [3f, 3-(4-Acetylpiperazin-1-ylmethyl)-5-[5-(4-chlorophenyl)-3-naphthalen-2-yl-4,5-dihydropyrazol-1-yl]-thiazolidine-2,4-dione]
- anticancer activity in words [1]: did not show any activity
- activity at 10 µM ([1]; read-out: Mean growth %): 102%
- activity at 10 µM ([1]; read-out: Range of growth %): 76.4 to 131%

Molecule: COc1ccc(C2CC(c3ccc4ccccc4c3)=NN2C2SC(=O)N(CN3CCN(Cc4ccccc4)CC3)C2=O)cc1 (centres unmarked) [3d, 3-(4-Benzylpiperazin-1-ylmethyl)-5-[5-(4-methoxyphenyl)-3-naphthalen-2-yl-4,5-dihydropyrazol-1-yl]-thiazolidine-2,4-dione]
- activity at 10 µM ([1]; read-out: Mean growth %): 103%
- activity at 10 µM ([1]; read-out: Range of growth %): 74.5 to 127%

Molecule: COc1ccc(C2=NN(C(=O)/C=C3\SC(=O)NC3=O)C(c3ccccc3O)C2)cc1 (centres unmarked) [4d, 5-{2-[5-(2-Hydroxyphenyl)-3-(4-methoxyphenyl)-4,5-dihydropyrazol-1-yl]-2-oxoethylidene}-thiazolidine-2,4-dione]
- TGI (Colon cancer cell lines): 21.01 µM
- GI50 (Colon cancer cell lines): 5.73 µM
- GI50 [2]: 7.02 µM
- GI50 (Renal cancer cell lines): 8.13 µM
- TGI (Renal cancer cell lines): 44.04 µM
- GI50 [3]: 7.91 µM
- TGI [3]: 42.06 µM
- number of cell lines against which the compound was effective [1]: 12 cell lines
- activity at 10 µM ([1]; read-out: Mean growth %): 60.1%
- activity at 10 µM ([1]; read-out: Range of growth %): -27.3 to 160%
- GI50 [4]: 11.4 µM
- TGI [4]: 79.20 µM
- TGI (CNS cancer cell lines): 24.10 µM
- GI50 (CNS cancer cell lines): 7.57 µM
- TGI (Breast cancer cell lines): 47.30 µM
- GI50 (Breast cancer cell lines; Homo sapiens): 6.5 µM
- GI50 (Melanoma cell lines): 8.07 µM
- TGI (Melanoma cell lines): 28.21 µM
- GI50 ([5]; 48 h): 3.28 µM
- GI50 ([5]; read-out: GI50 values range): 2.12 to 4.58 µM
- TGI ([5]; 48 h): 25.31 µM

Molecule: CCN1CCN(CN2C(=O)SC(N3N=C(c4ccc5ccccc5c4)CC3c3ccc(Cl)cc3)C2=O)CC1 (centres unmarked) [3e, 5-[5-(4-Chlorophenyl)-3-naphthalen-2-yl-4,5-dihydropyrazol-1-yl]-3-(4-ethylpiperazin-1-ylmethyl)-thiazolidine-2,4-dione]
- SI (SARS CoV Urbani): 0
- pEC50 (SARS CoV Urbani): < 4.78

Molecule: NC(=O)c1ncn([C@@H]2O[C@H](CO)[C@@H](O)[C@H]2O)n1 [Ribavirin]
- CC50 (in vitro): > 348 µM
- activity of positive controls, in words [6]: active as expected

Molecule: COc1ccc(C2CC(c3ccc4ccccc4c3)=NN2C2SC(=O)NC2=O)cc1 (centres unmarked) [1a, 5-[5-(4-Methoxyphenyl)-3-naphthalen-2-yl-4,5-dihydropyrazol-1-yl]-thiazolidine-2,4-dione]
- SI (SARS CoV Urbani): 0
- pEC50 (SARS CoV Urbani): < 4.63
- anticancer activity in words [1]: did not show any activity
- activity at 10 µM ([1]; read-out: Mean growth %): 102%
- activity at 10 µM ([1]; read-out: Range of growth %): 77.5 to 114%

Molecule: COc1ccc(NC(=O)CN2C(=O)S/C(=C\C(=O)N3N=C(c4ccc5ccccc5c4)CC3c3ccc(OC)cc3)C2=O)cc1 (centres unmarked) [5d, N-(4-Methoxyphenyl)-2-(5-{2-[5-(4-methoxyphenyl)-3-naphthalen-2-yl-4,5-dihydropyrazol-1-yl]-2-oxoethylidene}-2,4-dioxothiazolidin-3-yl)-acetamide]
- anticancer activity in words [1]: did not show any activity
- activity at 10 µM ([1]; read-out: Mean growth %): 98%
- activity at 10 µM ([1]; read-out: Range of growth %): 74.7 to 119%

Molecule: oseltamivir carboxylate [Oseltamirvir-carboxylate]
- pEC50 [7, 12]: 5.51
- SI ([7]; […]): >11
- activity of positive controls, in words [6]: active as expected
- pEC50 (Flu B Florida/4/2006; [12]): 5.45
- SI (Flu B Florida/4/2006; […]): >10
- pEC50 [8, 12]: 4.72
- SI ([8]; […]): >1.9
- pEC50 [9]: 6.96
- SI [9]: >326
- CC50 (uninfected cells): > 35.2 µM

Molecule: O=C1NC(=O)/C(=C/C(=O)N2N=C(c3ccc4ccccc4c3)CC2c2ccc(Cl)cc2)S1 (centres unmarked) [4f, 5-{2-[5-(4-Chlorophenyl)-3-naphthalen-2-yl-4,5-dihydropyrazol-1-yl]-2-oxoethylidene}-thiazolidine-2,4-dione]
- TGI (Colon cancer cell lines): 63.20 µM
- GI50 (Colon cancer cell lines): 3.53 µM
- GI50 [2]: 4.38 µM
- TGI (MOLT-4): 7.41 µM
- GI50 (Renal cancer cell lines): 4.66 µM
- TGI (Renal cancer cell lines): 53.25 µM
- GI50 [10]: 4.61 µM
- GI50 [3]: 3.52 µM
- TGI [3]: 61.59 µM
- number of cell lines against which the compound was effective [1]: 18 cell lines
- activity at 10 µM ([1]; read-out: Mean growth %): 51%
- activity at 10 µM ([1]; read-out: Range of growth %): -5.27 to 109%
- GI50 [4]: 9.79 µM
- TGI [4]: 79.83 µM
- TGI (CNS cancer cell lines): 31.99 µM
- GI50 (CNS cancer cell lines): 4.09 µM
- TGI (HS 578T): 8.26 µM
- TGI (Breast cancer cell lines): 15.85 µM
- GI50 (Melanoma cell lines): 4.08 µM
- TGI (Melanoma cell lines): 45.88 µM
- GI50 ([5]; read-out: GI50 values range): 1.64 to 3.2 µM
- TGI ([5]; 48 h): 7.38 µM

Molecule: COc1ccc(C2CC(c3ccccc3)=NN2C(=O)/C=C2\SC(=O)NC2=O)cc1 (centres unmarked) [4a, 5-{2-[5-(4-Methoxyphenyl)-3-phenyl-4,5-dihydropyrazol-1-yl]-2-oxoethylidene}-thiazolidine-2,4-dione]
- anticancer activity in words [1]: moderately effective against few cell lines
- activity at 10 µM ([1]; read-out: Mean growth %): 96.6%
- activity at 10 µM ([1]; read-out: Range of growth %): 39.1 to 147%

Molecule: COc1ccc(C2CC(c3ccc4ccccc4c3)=NN2C2SC(=O)N(CN3CCCCC3)C2=O)cc1 (centres unmarked) [3a, 5-[5-(4-Methoxyphenyl)-3-naphthalen-2-yl-4,5-dihydropyrazol-1-yl]-3-piperidin-1-ylmethylthiazolidine-2,4-dione]
- activity at 10 µM ([1]; read-out: Mean growth %): 101%
- activity at 10 µM ([1]; read-out: Range of growth %): 69.5 to 113%

Molecule: COc1ccc(C2CC(c3ccc4ccccc4c3)=NN2C2SC(=O)N(CN3CCOCC3)C2=O)cc1 (centres unmarked) [3b, 5-[5-(4-Methoxyphenyl)-3-naphthalen-2-yl-4,5-dihydropyrazol-1-yl]-3-morpholin-4-ylmethylthiazolidine-2,4-dione]
- activity at 10 µM ([1]; read-out: Mean growth %): 99.5%
- activity at 10 µM ([1]; read-out: Range of growth %): 67.5 to 122%

Molecule: COc1ccc(C2CC(c3ccc4ccccc4c3)=NN2C2SC(=O)N(CC(=O)Nc3ccc(C)cc3)C2=O)cc1 (centres unmarked) [2a, 2-{5-[5-(4-Methoxyphenyl)-3-naphthalen-2-yl-4,5-dihydropyrazol-1-yl]-2,4-dioxothiazolidin-3-yl}-N-p-tolylacetamide]
- SI (SARS CoV Urbani): 0
- pEC50 (SARS CoV Urbani): < 3.50
- anticancer activity in words [1]: did not show any activity
- activity at 10 µM ([1]; read-out: Mean growth %): 99.2%
- activity at 10 µM ([1]; read-out: Range of growth %): 76.6 to 114%
- SI [9]: >16.3
- activity against other influenza strains, in words [11]: did not have significant activity

Molecule: COc1ccc(NC(=O)CN2C(=O)SC(N3N=C(c4ccc5ccccc5c4)CC3c3ccc(Cl)cc3)C2=O)cc1 (centres unmarked) [2c, 2-{5-[5-(4-Chlorophenyl)-3-naphthalen-2-yl-4,5-dihydropyrazol-1-yl]-2,4-dioxothiazolidin-3-yl}-N-(4-methoxyphenyl)-acetamide]
- SI (SARS CoV Urbani): 0
- pEC50 (SARS CoV Urbani): < 3.47

Molecule: Cc1ccc(NC(=O)CN2C(=O)SC(N3N=C(c4ccc5ccccc5c4)CC3c3ccc(Cl)cc3)C2=O)cc1 (centres unmarked) [2b, 2-{5-[5-(4-Chlorophenyl)-3-naphthalen-2-yl-4,5-dihydropyrazol-1-yl]-2,4-dioxothiazolidin-3-yl}-N-p-tolylacetamide]
- SI (SARS CoV Urbani): 0
- pEC50 (SARS CoV Urbani): < 3.45

Molecule: O=C1NC(=O)C(N2N=C(c3ccc4ccccc4c3)CC2c2ccc(Cl)cc2)S1 (centres unmarked) [1b, 5-[5-(4-Chlorophenyl)-3-naphthalen-2-yl-4,5-dihydropyrazol-1-yl]-thiazolidine-2,4-dione]
- SI (SARS CoV Urbani): 0
- pEC50 (SARS CoV Urbani): < 4.63
- anticancer activity in words [1]: did not show any activity
- activity at 10 µM ([1]; read-out: Mean growth %): 105%
- activity at 10 µM ([1]; read-out: Range of growth %): 74.9 to 170%
